In ChEMBL document CHEMBL3046297, “Molecular design of antifungal agents” (J Agric Food Chem, 2002):
Converted amounts (≈) assume the structure as drawn. The source made the active and inactive calls. No cut-off for these calls is given here.

Tests used:
Saccharomyces cerevisiae [1] = assay: Antifungal activity against Saccharomyces cerevisiae ATCC 7754 after 48 hr by broth macrodilution method; details: ATCC 7754, 48 h
[2] = tested on: Radical scavenging activity; assay: Antioxidant activity assessed as DPPH free radical scavenging activity after 20 min; type: functional
Procedure, shortened: (§1)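 DPPH scavenging. The mix held 100 mM acetate buffer pH 5.5, ethanol, ethanolic DPPH and sample. It stood 20 min at room temperature, then absorbance was read at 517 nm. Results are % decrease versus a DPPH control. IC50 was interpolated from concentration-inhibition curves, as the mean of triplicates.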

Saccharomyces cerevisiae [3] = assay: microbe, parasite or virus in culture; type: functional; details: ATCC 7754, 48 h
Saccharomyces cerevisiae [4] = assay: microbe, parasite or virus in culture; type: functional; details: ATCC 7754, 48 h; remark: listed apart in the source
Saccharomyces cerevisiae [5] = assay: microbe, parasite or virus in culture; type: functional; details: ATCC 7754, 48 h; remark: listed apart in the source
Saccharomyces cerevisiae [6] = assay: microbe, parasite or virus in culture; type: functional; details: ATCC 7754, 48 h; remark: listed apart in the source
Saccharomyces cerevisiae [7] = assay: Drug uptake in Saccharomyces cerevisiae ATCC 7754 at 50 to 100 ug/ml after 5 seconds; type: ADME, organism-based; details: in vivo, 5 s
Procedure, shortened: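 Adsorption to cells. Yeast grown overnight with shaking in YPD at 30 °C was washed twice in 50 mM MOPS pH 6.0. Compound was mixed with or without cells (10^8 cells/mL) in this buffer at 30 °C and vortexed 5 s. After 2 min centrifugation, supernatant absorbance was read at 272 nm.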

Saccharomyces cerevisiae [8] = assay: Antifungal activity against Saccharomyces cerevisiae ATCC 7754 at 12.5 to 50 ug/ml after 1 hr by time kill analysis; type: functional, organism-based
Procedure, shortened: (§2)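 Time-kill assay. A 5-h, 30 °C preculture was inoculated into ME broth containing compound, initial 5.8 × 10^5 CFU/mL, then grown at 30 °C without shaking. Samples were taken at selected times over 48 h, serially diluted in sterile saline and plated on YPD agar. Plates were incubated 24 h at 30 °C before counting viable CFU.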

[9] = tested on: Radical scavenging activity; assay: Antioxidant activity assessed as DPPH free radical scavenging activity up to 800 ug/ml after 20 min; type: functional
Procedure, shortened: as §1

Saccharomyces cerevisiae [10] = assay: Antifungal activity against Saccharomyces cerevisiae ATCC 7754 at MFC to 4 times MFC treated 24 hr after incubation measured up to 30 hr; type: functional, organism-based
Procedure, shortened: (§3)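 Growth-stage kill test. Yeast at 10^5 cells/mL was inoculated into ME broth. Compound at MFC, 2× MFC or 4× MFC was added after 0, 4 or 24 h of incubation, and viable cells were then followed over time.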

Saccharomyces cerevisiae [11] = assay: Antifungal activity against Saccharomyces cerevisiae ATCC 7754 at 3.13 to 12.5 ug/ml after 1 hr by time kill analysis; type: functional, organism-based
Procedure, shortened: as §2

Saccharomyces cerevisiae [12] = assay: Antifungal activity against Saccharomyces cerevisiae ATCC 7754 at MFC after 2 hr; type: functional, organism-based
Procedure, shortened: as §2

Saccharomyces cerevisiae [13] = assay: Antifungal activity against Saccharomyces cerevisiae ATCC 7754 at MFC to 4 times MFC treated 4 hr after incubation measured up to 30 hr; type: functional, organism-based
Procedure, shortened: as §3

Row | MIC (Saccharomyces cerevisiae [1]) [µg/mL] | SMILES | MFC (Saccharomyces cerevisiae [1]) [µg/mL] | other results
1 | > 400 | CCCCCCCCCOC(=O)c1ccc(OC)c(O)c1 | > 400 | Activity [2]: Active
2 | > 400 | CCCCCCCCCOC(=O)c1ccc(O)c(OC)c1 | > 400 | Activity [2]: Active
3 | 800 (≈ 6880 µM) | CCCCCCCO [1-HEPTANOL] | > 1600 | 
4 | > 1600 | CCCCCCO [1-HEXANOL] | > 1600 | 
5 | 3200 (≈ 20800 µM) | O=C(O)c1cc(O)cc(O)c1 [3,5-DIHYDROXYBENZOIC ACID] | > 3200 | 
6 | 3200 (≈ 23200 µM) | O=C(O)c1cccc(O)c1 [3-HYDROXYBENZOIC ACID] | > 3200 | 
7 | 800 (≈ 6550 µM) | O=C(O)c1ccccc1 [BENZOIC ACID] | 1600 (≈ 13100 µM) | MFC (Saccharomyces cerevisiae [3]): 1600 µg/mL (≈ 13100 µM); MIC (Saccharomyces cerevisiae [3]): 800 µg/mL (≈ 6550 µM); MIC (Saccharomyces cerevisiae [4]): > 1600 µg/mL; MIC (Saccharomyces cerevisiae [5]): > 1600 µg/mL; MFC (Saccharomyces cerevisiae [6]): 1600 µg/mL (≈ 13100 µM); MIC (Saccharomyces cerevisiae [6]): 800 µg/mL (≈ 6550 µM)
8 | 50 (≈ 163 µM) | O=C(OC1CCC2CCCCC2C1)c1cc(O)c(O)c(O)c1 (configuration not stated) [DECAHYDRO-2-NAPHTHYL GALLATE] | 50 (≈ 163 µM) | 
9 | 50 (≈ 316 µM) | CCCCCCCCCCO [DECANOL] | 50 (≈ 316 µM) | 
10 | 12.5 (≈ 40.3 µM) | CCCCCCCCCCOC(=O)c1cc(O)c(O)c(O)c1 [DECYL GALLATE] | 25 (≈ 80.5 µM) | 
11 |  | CCCCCCCCCCCCO [DODECANOL] | > 1600 | 
12 | > 1600 | CCCCCCCCCCCCOC(=O)c1cc(O)c(O)c(O)c1 [DODECYL GALLATE] | > 1600 | Drug uptake (Saccharomyces cerevisiae [7]): Active
13 | > 3200 | COC(=O)c1cc(O)c(O)c(O)c1 [GALLIC ACID METHYL ESTER] |  | 
14 | 50 (≈ 163 µM) | CC(C)=CCC/C(C)=C/COC(=O)c1cc(O)c(O)c(O)c1 [Geranyl gallate] | 50 (≈ 163 µM) | Activity (Saccharomyces cerevisiae [8]): Active
15 | 100 (≈ 373 µM) | CCCCCCCOC(=O)c1cc(O)c(O)c(O)c1 [HEPTYL GALLATE] | 100 (≈ 373 µM) | 
16 | 400 (≈ 1680 µM) | CCCCCCOC(=O)c1ccc(O)c(O)c1 [HEXYL 3,4-DIHYDROXYBENZOATE] | 400 (≈ 1680 µM) | 
17 | > 800 | CCCCCCOC(=O)c1cc(O)cc(O)c1 [HEXYL 3,5-DIHYDROXYBENZOATE] |  | Activity [9]: inactive

Row | MIC (Saccharomyces cerevisiae [1]) [µg/mL] | SMILES | MFC (Saccharomyces cerevisiae [1]) [µg/mL] | other results
18 | > 800 | CCCCCCOC(=O)c1ccc(O)cc1 [HEXYL 4-HYDROXYBENZOATE] |  | Activity [9]: inactive
19 | 400 (≈ 1570 µM) | CCCCCCOC(=O)c1cc(O)c(O)c(O)c1 [HEXYL GALLATE] | 400 (≈ 1570 µM) | 
20 | 100 (≈ 693 µM) | CCCCCCCCCO [NONANOL] | 200 (≈ 1390 µM) | 
21 | 6.25 (≈ 22.3 µM) | CCCCCCCCCOC(=O)c1ccc(O)c(O)c1 [NONYL 3,4-DIHYDROXYBENZOATE] | 12.5 (≈ 44.6 µM) | Activity [2]: Active
22 | > 400 | CCCCCCCCCOC(=O)c1cc(O)cc(O)c1 [NONYL 3,5-DIHYDROXYBENZOATE] | > 400 | Activity [2]: inactive
23 | > 400 | CCCCCCCCCOC(=O)c1cccc(O)c1 [NONYL 3-HYDROXYBENZOATE] | > 400 | Activity [2]: inactive
24 | > 400 | CCCCCCCCCOC(=O)c1ccc(O)cc1 [NONYL 4-HYDROXYBENZOATE] |  | Activity [2]: inactive
25 | > 400 | CCCCCCCCCOC(=O)c1ccccc1 [NONYL BENZOATE] |  | Activity [2]: inactive
26 | 6.25 (≈ 21.1 µM) | CCCCCCCCCOC(=O)c1cc(O)c(O)c(O)c1 [NONYL GALLATE] | 12.5 (≈ 42.2 µM) | MFC (Saccharomyces cerevisiae [3]): 12.5 µg/mL (≈ 42.2 µM); MIC (Saccharomyces cerevisiae [3]): 6.25 µg/mL (≈ 21.1 µM); Activity (Saccharomyces cerevisiae [10]): Active; MFC (Saccharomyces cerevisiae [4]): 25 µg/mL (≈ 84.4 µM); MIC (Saccharomyces cerevisiae [4]): 12.5 µg/mL (≈ 42.2 µM); Activity (Saccharomyces cerevisiae [11]): Active; MFC (Saccharomyces cerevisiae [5]): 50 µg/mL (≈ 169 µM); MIC (Saccharomyces cerevisiae [5]): 25 µg/mL (≈ 84.4 µM); Drug uptake (Saccharomyces cerevisiae [7]): Active; Activity (Saccharomyces cerevisiae [12]): Active; MFC (Saccharomyces cerevisiae [6]): 12.5 µg/mL (≈ 42.2 µM); MIC (Saccharomyces cerevisiae [6]): 6.25 µg/mL (≈ 21.1 µM); Activity (Saccharomyces cerevisiae [13]): Active; Activity [2]: Active
27 | 200 (≈ 1540 µM) | CCCCCCCCO [OCTANOL] | 800 (≈ 6140 µM) | 
28 | 1600 (≈ 11600 µM) | O=C(O)c1ccc(O)cc1 [PARABEN] | > 3200 | 
29 | 3200 (≈ 15100 µM) | CCCOC(=O)c1cc(O)c(O)c(O)c1 [PROPYL GALLATE] | > 3200 | 
30 | 3200 (≈ 20800 µM) | O=C(O)c1ccc(O)c(O)c1 [PROTOCATECHUIC ACID] | > 3200 | 
31 |  | C/C=C/C=C/C(=O)O [SORBIC ACID] |  | MFC (Saccharomyces cerevisiae [3]): 1600 µg/mL (≈ 14300 µM); MIC (Saccharomyces cerevisiae [3]): 400 µg/mL (≈ 3570 µM); MIC (Saccharomyces cerevisiae [4]): > 1600 µg/mL; MIC (Saccharomyces cerevisiae [5]): > 1600 µg/mL; MFC (Saccharomyces cerevisiae [6]): 3200 µg/mL (≈ 28500 µM); MIC (Saccharomyces cerevisiae [6]): 800 µg/mL (≈ 7130 µM)
32 | > 1600 | CCCCCCCCCCCCCO [TRIDECAN-1-OL] |  | 
33 | 25 (≈ 145 µM) | CCCCCCCCCCCO [UNDECANOL] | 25 (≈ 145 µM) | 
34 | > 1600 | CCCCCCCCCCCOC(=O)c1cc(O)c(O)c(O)c1 [UNDECYL GALLATE] | > 1600 | 

Row | SMILES | MIC (Saccharomyces cerevisiae [1]) [µg/mL] | MFC (Saccharomyces cerevisiae [1]) [µg/mL] | other results
35 | O=C(O)c1cc(O)c(O)c(O)c1 [GALLIC ACID] | > 3200 |  | 
